Measurements gathered from unrelated publications.
Protocols differ between the studies behind these lines.
Target: Serine/threonine-protein kinase 32A (STK32A, Homo sapiens, UniProt Q8WU08)

COc1cc(Cl)c(C(=O)N[C@@H](CN[C@H]2CC[C@@H](N)CC2)Cc2ccc(C#N)cc2)cc1-c1ccc(CN[C@H](C)c2ccc(C)cc2)o1 — remaining activity (enzyme activity; inhibitor; 1 µM): 97%
Nc1ncnc2occ(-c3ccc(NC(=O)Nc4cc(C(F)(F)F)ccc4F)cc3)c12 — remaining signal (cell-free assay; 20 µM): 3.2%
O=C(NC[C@@H]1[C@H]2CN(C(=O)OCc3cc(C(F)(F)F)cc(C(F)(F)F)c3)C[C@@H]12)c1ccc2[nH]nnc2c1 — remaining binding (cell-free assay; competition with immobilised ligand; 1 µM): 72%
CN(C)c1nccc(-c2cnc3ncccn23)n1 — remaining binding (binding; 1 µM): 47%
CN1CCC2(CC1)NC(=O)c1c(c3ccc(Cl)c(Cl)c3n1C)C2C#N (racemic) — ΔTm (thermal stability; DSF; 10 µM): -0.4 °C
Cc1ccc(C(=O)Nc2ccc(CN3CCN(C)CC3)c(C(F)(F)F)c2)cc1C#Cc1cnc2cccnn12 — remaining signal (cell-free assay; 23.5 nM): 90%
Cn1c2c(c3ccc(Cl)c(Cl)c31)C(C#N)C1(CCCCC1)NC2=O (racemic) — ΔTm (thermal stability; DSF; 10 µM): 0.2 °C
CN1CC(Oc2cnc(C#N)cc2-c2ccn3nc(NC(=O)C4CC4)cc3c2)C1 — inhibition (enzyme activity; inhibitor; 1 µM): 3%
Cn1c2c(Cl)c(Cl)ccc2c2cc(N)[nH]c(=O)c21 — ΔTm (thermal stability; DSF; 10 µM): -0.3 °C
Cc1c(C(=O)O)cc(-c2ccc(C3CCNCC3)cc2)c2ccc(-c3ccc(C(F)(F)F)cc3)cc12 — remaining binding (binding; competition with immobilised ligand; 1 µM): 89%
